Data taken from paper PMC6682128 (ACS Omega, 2019).

Assay: Cytotoxicity assay
Type: cell-based
Conditions: human
Method in brief: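 Replicon cells (Huh5-2, Huh7.5-3a or Huh7.5-4a) were seeded at 10^4 per well and grown 24 h in complete DMEM. They were then exposed for three days to serial dilutions of test compound or DMSO solvent. Lysates were assayed for ATP by chemiluminescence, normalised to Bradford total protein. CC50 was obtained by nonlinear regression against log concentration.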

SMILES: COC(=O)N[C@H](C(=O)N1CCC[C@H]1C(=O)Nc1ccc(C#CC#Cc2ccc(NC(=O)[C@@H]3CCCN3C(=O)[C@@H](NC(=O)OC)C(C)C)cc2)cc1)C(C)C [1a, Dimethyl((2S,2′S)-((2S,2′S)-(((buta-1,3-diyne-1,4-diylbis(4,1-phenylene))bis(azanediyl))bis(carbonyl))bis(pyrrolidine-2,1-diyl))bis(3-methyl-1-oxobutane-1,2-diyl))dicarbamate]
- CC50 at 3 days: 11 µM

SMILES: CCCCOC(=O)N[C@H](C(=O)N1CCC[C@H]1C(=O)Nc1ccc(C#CC#Cc2ccc(NC(=O)[C@@H]3CCCN3C(=O)[C@@H](NC(=O)OCCCC)C(C)C)cc2)cc1)C(C)C [1c, Dibutyl((2S,2′S)-((2S,2′S)-(((buta-1,3-diyne-1,4-diylbis(4,1-phenylene))bis(azanediyl))bis(carbonyl))bis(pyrrolidine-2,1-diyl))bis(3-methyl-1-oxobutane-1,2-diyl))dicarbamate]
- CC50 at 3 days: > 20 µM

SMILES: CC(C)COC(=O)N[C@H](C(=O)N1CCC[C@H]1C(=O)Nc1ccc(C#CC#Cc2ccc(NC(=O)[C@@H]3CCCN3C(=O)[C@@H](NC(=O)OCC(C)C)C(C)C)cc2)cc1)C(C)C [1d, Diisobutyl((2S,2′S)-((2S,2′S)-(((buta-1,3-diyne-1,4-diylbis(4,1-phenylene))bis(azanediyl))bis(carbonyl))bis(pyrrolidine-2,1-diyl))bis(3-methyl-1-oxobutane-1,2-diyl))dicarbamate]
- CC50 at 3 days: > 10 µM

SMILES: CCOC(=O)N[C@@H](CC(C)C)C(=O)N1CCC[C@H]1C(=O)Nc1ccc(C#CC#Cc2ccc(NC(=O)[C@@H]3CCCN3C(=O)[C@H](CC(C)C)NC(=O)OCC)cc2)cc1 [1f, Diethyl((2S,2′S)-((2S,2′S)-(((buta-1,3-diyne-1,4-diylbis(4,1-phenylene))bis(azanediyl))bis(carbonyl))bis(pyrrolidine-2,1-diyl))bis(4-methyl-1-oxopentane-1,2-diyl))dicarbamate]
- CC50 at 3 days: > 10 µM

SMILES: CCCCOC(=O)N[C@@H](CC(C)C)C(=O)N1CCC[C@H]1C(=O)Nc1ccc(C#CC#Cc2ccc(NC(=O)[C@@H]3CCCN3C(=O)[C@H](CC(C)C)NC(=O)OCCCC)cc2)cc1 [1g, Dibutyl((2S,2′S)-((2S,2′S)-(((buta-1,3-diyne-1,4-diylbis(4,1-phenylene))bis(azanediyl))bis(carbonyl))bis(pyrrolidine-2,1-diyl))bis(4-methyl-1-oxopentane-1,2-diyl))dicarbamate]
- CC50 at 3 days: > 10 µM

SMILES: CCOC(=O)N[C@H](C(=O)N1CCC[C@H]1C(=O)Nc1ccc(C#CC#Cc2ccc(NC(=O)[C@@H]3CCCN3C(=O)[C@@H](NC(=O)OCC)C(C)CC)cc2)cc1)C(C)CC (stereo partly drawn) [1h, Diethyl((2S,2′S)-((2S,2′S)-(((buta-1,3-diyne-1,4-diylbis(4,1-phenylene))bis(azanediyl))bis(carbonyl))bis(pyrrolidine-2,1-diyl))bis(3-methyl-1-oxopentane-1,2-diyl))dicarbamate]
- CC50 at 3 days: > 10 µM

SMILES: CCCCOC(=O)N[C@H](C(=O)N1CCC[C@H]1C(=O)Nc1ccc(C#CC#Cc2ccc(NC(=O)[C@@H]3CCCN3C(=O)[C@@H](NC(=O)OCCCC)C(C)CC)cc2)cc1)C(C)CC (stereo partly drawn) [1i, Dibutyl((2S,2′S)-((2S,2′S)-(((buta-1,3-diyne-1,4-diylbis(4,1-phenylene))bis(azanediyl))bis(carbonyl))bis(pyrrolidine-2,1-diyl))bis(3-methyl-1-oxopentane-1,2-diyl))dicarbamate]
- CC50 at 3 days: > 10 µM

SMILES: CCOC(=O)N[C@H](C(=O)N1CCC[C@@H]1C(=O)Nc1ccc(C#CC#Cc2ccc(NC(=O)[C@H]3CCCN3C(=O)[C@@H](NC(=O)OCC)C(C)C)cc2)cc1)C(C)C [1j, Diethyl((2S,2′S)-((2R,2′R)-(((buta-1,3-diyne-1,4-diylbis(4,1-phenylene))bis(azanediyl))bis(carbonyl))bis(pyrrolidine-2,1-diyl))bis(3-methyl-1-oxobutane-1,2-diyl))dicarbamate]
- CC50 at 3 days: > 10 µM

SMILES: CCOC(=O)N[C@@H](C(=O)N1CCC[C@@H]1C(=O)Nc1ccc(C#CC#Cc2ccc(NC(=O)[C@H]3CCCN3C(=O)[C@H](NC(=O)OCC)C(C)C)cc2)cc1)C(C)C [1k, Diethyl((2R,2′R)-((2R,2′R)-(((buta-1,3-diyne-1,4-diylbis(4,1-phenylene))bis(azanediyl))bis(carbonyl))bis(pyrrolidine-2,1-diyl))bis(3-methyl-1-oxobutane-1,2-diyl))dicarbamate]
- CC50 at 3 days: > 10 µM

SMILES: CCOC(=O)N[C@@H](CC(C)C)C(=O)N1CCC[C@@H]1C(=O)Nc1ccc(C#CC#Cc2ccc(NC(=O)[C@H]3CCCN3C(=O)[C@H](CC(C)C)NC(=O)OCC)cc2)cc1 [1l, Diethyl((2S,2′S)-((2R,2′R)-(((buta-1,3-diyne-1,4-diylbis(4,1-phenylene))bis(azanediyl))bis(carbonyl))bis(pyrrolidine-2,1-diyl))bis(4-methyl-1-oxopentane-1,2-diyl))dicarbamate]
- CC50 at 3 days: > 10 µM

SMILES: CCOC(=O)N[C@H](CC(C)C)C(=O)N1CCC[C@@H]1C(=O)Nc1ccc(C#CC#Cc2ccc(NC(=O)[C@H]3CCCN3C(=O)[C@@H](CC(C)C)NC(=O)OCC)cc2)cc1 [1m, Diethyl((2R,2′R)-((2R,2′R)-(((buta-1,3-diyne-1,4-diylbis(4,1-phenylene))bis(azanediyl))bis(carbonyl))bis(pyrrolidine-2,1-diyl))bis(4-methyl-1-oxopentane-1,2-diyl))dicarbamate]
- CC50 at 3 days: > 10 µM

SMILES: CCOC(=O)N[C@@H](C(=O)N1CCC[C@H]1C(=O)Nc1ccc(C#CC#Cc2ccc(NC(=O)[C@@H]3CCCN3C(=O)[C@H](NC(=O)OCC)C(C)C)cc2)cc1)C(C)C [1n, Diethyl((2R,2′R)-((2S,2′S)-(((buta-1,3-diyne-1,4-diylbis(4,1-phenylene))bis(azanediyl))bis(carbonyl))bis(pyrrolidine-2,1-diyl))bis(3-methyl-1-oxobutane-1,2-diyl))dicarbamate]
- CC50 at 3 days: 70.6 µM

SMILES: CC(C)C[C@H](NC(=O)OCc1ccccc1)C(=O)N1CCC[C@H]1C(=O)Nc1ccc(C#CC#Cc2ccc(NC(=O)[C@@H]3CCCN3C(=O)[C@H](CC(C)C)NC(=O)OCc3ccccc3)cc2)cc1 [1o, Dibenzyl((2S,2′S)-((2S,2′S)-(((buta-1,3-diyne-1,4-diylbis(4,1-phenylene))bis(azanediyl))bis(carbonyl))bis(pyrrolidine-2,1-diyl))bis(4-methyl-1-oxopentane-1,2-diyl))dicarbamate]
- CC50 at 3 days: > 10 µM

SMILES: CCC(C)[C@H](NC(=O)OCc1ccccc1)C(=O)N1CCC[C@H]1C(=O)Nc1ccc(C#CC#Cc2ccc(NC(=O)[C@@H]3CCCN3C(=O)[C@@H](NC(=O)OCc3ccccc3)C(C)CC)cc2)cc1 (stereo partly drawn) [1p, Dibenzyl((2S,2′S)-((2S,2′S)-(((buta-1,3-diyne-1,4-diylbis(4,1-phenylene))bis(azanediyl))bis(carbonyl))bis(pyrrolidine-2,1-diyl))bis(3-methyl-1-oxopentane-1,2-diyl))dicarbamate]
- CC50 at 3 days: > 10 µM

SMILES: CCOC(=O)N[C@H](C(=O)N1CCC[C@H]1C(=O)Nc1cccc(C#CC#Cc2cccc(NC(=O)[C@@H]3CCCN3C(=O)[C@@H](NC(=O)OCC)C(C)C)c2)c1)C(C)C [2b, Diethyl((2S,2′S)-((2S,2′S)-(((buta-1,3-diyne-1,4-diylbis(3,1-phenylene))bis(azanediyl))bis(carbonyl))bis(pyrrolidine-2,1-diyl))bis(3-methyl-1-oxobutane-1,2-diyl))dicarbamate]
- CC50 at 3 days: > 200 µM

SMILES: CCCCOC(=O)N[C@H](C(=O)N1CCC[C@H]1C(=O)Nc1cccc(C#CC#Cc2cccc(NC(=O)[C@@H]3CCCN3C(=O)[C@@H](NC(=O)OCCCC)C(C)C)c2)c1)C(C)C [2c, Dibutyl((2S,2′S)-((2S,2′S)-(((buta-1,3-diyne-1,4-diylbis(3,1-phenylene))bis(azanediyl))bis(carbonyl))bis(pyrrolidine-2,1-diyl))bis(3-methyl-1-oxobutane-1,2-diyl))dicarbamate]
- CC50 at 3 days: > 10 µM

SMILES: CC(C)COC(=O)N[C@H](C(=O)N1CCC[C@H]1C(=O)Nc1cccc(C#CC#Cc2cccc(NC(=O)[C@@H]3CCCN3C(=O)[C@@H](NC(=O)OCC(C)C)C(C)C)c2)c1)C(C)C [2d, Diisobutyl((2S,2′S)-((2S,2′S)-(((buta-1,3-diyne-1,4-diylbis(3,1-phenylene))bis(azanediyl))bis(carbonyl))bis(pyrrolidine-2,1-diyl))bis(3-methyl-1-oxobutane-1,2-diyl))dicarbamate]
- CC50 at 3 days: > 20 µM

SMILES: CCCCOC(=O)N[C@@H](CC(C)C)C(=O)N1CCC[C@H]1C(=O)Nc1cccc(C#CC#Cc2cccc(NC(=O)[C@@H]3CCCN3C(=O)[C@H](CC(C)C)NC(=O)OCCCC)c2)c1 [2g, Dibutyl((2S,2′S)-((2S,2′S)-(((buta-1,3-diyne-1,4-diylbis(3,1-phenylene))bis(azanediyl))bis(carbonyl))bis(pyrrolidine-2,1-diyl))bis(4-methyl-1-oxopentane-1,2-diyl))dicarbamate]
- CC50 at 3 days: > 10 µM

SMILES: CCOC(=O)N[C@H](C(=O)N1CCC[C@H]1C(=O)Nc1cccc(C#CC#Cc2cccc(NC(=O)[C@@H]3CCCN3C(=O)[C@@H](NC(=O)OCC)[C@@H](C)CC)c2)c1)[C@H](C)CC [2h, Ethyl((2S,3S)-1-((S)-2-((3-((3-((S)-1-((ethoxycarbonyl)-L-alloisoleucyl)pyrrolidine-2-carboxamido)phenyl)buta-1,3-diyn-1-yl)phenyl)carbamoyl)pyrrolidin-1-yl)-3-methyl-1-oxopentan-2-yl)carbamate]
- CC50 at 3 days: > 200 µM

SMILES: CCCCOC(=O)N[C@H](C(=O)N1CCC[C@H]1C(=O)Nc1cccc(C#CC#Cc2cccc(NC(=O)[C@@H]3CCCN3C(=O)[C@@H](NC(=O)OCCCC)[C@@H](C)CC)c2)c1)[C@H](C)CC [2i, Butyl((2S,3S)-1-((S)-2-((3-((3-((S)-1-((butoxycarbonyl)-L-alloisoleucyl)pyrrolidine-2-carboxamido)phenyl)buta-1,3-diyn-1-yl)phenyl)carbamoyl)pyrrolidin-1-yl)-3-methyl-1-oxopentan-2-yl)carbamate]
- CC50 at 3 days: > 10 µM
